Test results reported in publication PMC12753540 (Investigational New Drugs, 2025).
“And” between values parts separate entries of the source, which are not always exact repeats. Equal entries are not always repeated. Marks after values point to notes of the source that are not given here.

What was measured:
[1] = system: advanced gastric cancer, metastatic melanoma, non-small-cell lung cancer; conditions: in combination with durvalumab; phase 2 studies; cited from earlier work
[2] = cited from earlier work
advanced solid tumors = conditions: monotherapy, cited from earlier work
[3] = system: advanced solid malignancies; assay: Phase 1 study: antitumor activity; assay type: in vivo, human (Japanese patients); conditions: for Best overall response: Complete response / Best overall response: Partial response: confirmed; for Best overall response: Stable disease: maintained ≥ 7 weeks from Cycle 1 Day 1; for Median PFS: Kaplan-Meier, data cutoff May 25, 2023
Summary of the method: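 Oral twice-daily dosing on Days 1–7 of 28-day cycles, after a single oral dose on C0D1 (4-day Cycle 0). Tumors were imaged by CT or MRI at baseline, then by the same method every 8 weeks (±1 week) until progression, per RECIST 1.1. CR/PR needed confirmation ≥4 weeks later, and SD had to last ≥7 weeks from C1D1. ORR was limited to measurable disease, with Clopper-Pearson 95% CI; PFS by Kaplan–Meier.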

[4] = Phase 1 study: plasma pharmacokinetics, non-compartmental analysis; assay type: in vivo, human (Japanese patients); conditions: for tmax, Median (range) / Cmax / Vd/F / half-life: oral; for tmax, Median (range) / Cmax / Vd/F / half-life / Tmax: plasma; for Cmax / Vd/F / half-life / Tmax: human; for Vd/F: Arithmetic mean (SD); for half-life: t1/2, Arithmetic mean (SD); for Tmax: po, Median (range)
[5] = Phase 1 study: safety and tolerability; assay type: in vivo, human (Japanese patients with advanced solid tumors)
Summary of the method: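 Oral dosing was 240 mg BID on Days 1–7 (Cohort 1) or 160 mg BID on Days 1–14 (Cohort 2) of 28-day cycles, after a single dose on C0D1, using a rolling-6 escalation design. DLTs were assessed over Cycles 0 and 1. AEs were coded by MedDRA and graded by CTCAE v4.03. The TEAE window ran from first dose to 30 (+7) days after the last dose or discontinuation. Relatedness was judged by the investigator. Data were summarized descriptively for all patients who received ≥1 dose.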

[6] = Multiple-dose administration, Cohort 1 240 mg BID (n = 6)
[7] = Multiple-dose administration, Cohort 2 160 mg BID (n = 6)
[8] = Single-dose administration, Cohort 1 240 mg (n = 6)
[9] = Single-dose administration, Cohort 2 160 mg (n = 6)
[10] = 160 mg, Single-dose administration, Cohort 2 160 mg (n = 6)
[11] = 240 mg, Single-dose administration, Cohort 1 240 mg (n = 6)
[12] = Cohort 1 240 mg BID (n = 6), Any grade
[13] = Cohort 2 160 mg BID (n = 6), Any grade

Q: Which results are given for `C[C@@H]1COCCN1c1cc(C2([S@](C)(=N)=O)CC2)nc(-c2cc[nH]c3nccc2-3)n1` [ceralasertib]?
A: Objective response rates (ORR) [1]: 14 to 31%; Median tmax ([2]; Caucasian patients, PATRIOT study): 0.5 to 4 h; Mean t1/2 after single dosing ([2]; PATRIOT studies, at higher doses): 11.2 to 12.8 h; Disease control (evaluable patients) (advanced solid tumors; 39 of 66 evaluable patients): 59%; Confirmed partial response (advanced solid tumors; 66 evaluable patients): 5 n; Stable disease or unconfirmed PR (advanced solid tumors; 66 evaluable patients): 34 n; Best overall response: Not evaluable ([3]; Cohort 1 240 mg BID (n = 6)): 1 (16.7) n (%); Best overall response: Not evaluable, No post-baseline assessment ([3]; Cohort 1 240 mg BID (n = 6)): 1 (16.7) n (%); Best overall response: Objective response ([3]; Cohort 1 240 mg BID (n = 6)): 0 n (%); Best overall response: Progressive disease ([3]; Cohort 1 240 mg BID (n = 6)): 3 n (%) and 3 (50.0) n (%); Best overall response: Complete response ([3]; Cohort 1 240 mg BID (n = 6)): 0 n (%); Best overall response: Partial response ([3]; Cohort 1 240 mg BID (n = 6)): 0 n (%); Best overall response: Stable disease ([3]; Cohort 1 240 mg BID (n = 6)): 2 n (%) and 2 (33.3) n (%); Median PFS ([3]; Cohort 1 240 mg BID): 2.1 months; Best overall response: Not evaluable ([3]; Cohort 2 160 mg BID (n = 6)): 0 n (%); Best overall response: Not evaluable, No post-baseline assessment ([3]; Cohort 2 160 mg BID (n = 6)): 0 n (%); Best overall response: Objective response ([3]; Cohort 2 160 mg BID (n = 6)): 0 n (%); Best overall response: Progressive disease ([3]; Cohort 2 160 mg BID (n = 6)): 2 n (%) and 2 (33.3) n (%); Best overall response: Complete response ([3]; Cohort 2 160 mg BID (n = 6)): 0 n (%); Best overall response: Partial response ([3]; Cohort 2 160 mg BID (n = 6)): 0 n (%); Best overall response: Stable disease ([3]; Cohort 2 160 mg BID (n = 6)): 4 n (%) and 4 (66.7) n (%); Median PFS ([3]; Cohort 2 160 mg BID): 3.3 months; Patients with best objective response of stable disease ([3]; both cohorts in total, 12 patients): 6 patients; AUCss, Geometric mean (CV%) [4, 6]: 94,970 (20.38) ng x h/mL; AUCss,last, Geometric mean (CV%) [4, 6]: 92,140 (20.55) ng x h/mL; CLss/F, Arithmetic mean (SD) [4, 6]: 2.568 (0.4725) L/h; Css,max, Geometric mean (CV%) [4, 6]: 11,970 (16.26) ng/mL; tss,max, Median (range) ([4]; Multiple-dose administration, Cohort 1 240 mg BID (n = 6), Cycle 1 Day 7): 1.97 (0.95–2.83) h; AUCss, Geometric mean (CV%) [4, 7]: 57,400 (17.41) ng x h/mL; AUCss,last, Geometric mean (CV%) [4, 7]: 56,020 (17.05) ng x h/mL; CLss/F, Arithmetic mean (SD) [4, 7]: 2.822 (0.4864) L/h; Css,max, Geometric mean (CV%) [4, 7]: 8132 (16.01) ng/mL; tss,max, Median (range) ([4]; Multiple-dose administration, Cohort 2 160 mg BID (n = 6), Cycle 1 Day 8): 1.87 (0.52–2.92) h; AUC(0–12), Geometric mean (CV%) [4, 8]: 54,260 (12.8) ng x h/mL; AUCinf, Geometric mean (CV%) [4, 8]: 102,800 (20.67) ng x h/mL; AUClast, Geometric mean (CV%) [4, 8]: 100,700 (19.14) ng x h/mL; CL/F, Arithmetic mean (SD) [4, 8]: 2.4 L/h and 2.375 (0.4926) L/h; Vz/F, Arithmetic mean (SD) [4, 8]: 40.47 (7.307) L; t1/2, Arithmetic mean (SD) [4, 8]: 12.24 (3.472) h; tmax, Median (range) [4, 8]: 2.04 (1.98–3.97) h; AUC(0–12), Geometric mean (CV%) [4, 9]: 39,160 (16.33) ng x h/mL; AUCinf, Geometric mean (CV%) [4, 9]: 71,440 (29.19) ng x h/mL; AUClast, Geometric mean (CV%) [4, 9]: 69,120 (25.54) ng x h/mL; CL/F, Arithmetic mean (SD) [4, 9]: 2.3 L/h and 2.318 (0.6707) L/h; Vz/F, Arithmetic mean (SD) [4, 9]: 43.03 (8.284) L; tmax, Median (range) [4, 9]: 1.92 (0.85–2.13) h; Cmax ([4]; 160 mg): 6550 ng/mL; Vd/F ([4]; 160 mg, Vss/F, Multiple-dose administration, Cohort 2 160 mg BID (n = 6)): 35.3 L; half-life [4, 10]: 13.9 h; Cmax ([4]; 240 mg): 7670 ng/mL; Vd/F ([4]; 240 mg, Vss/F, Multiple-dose administration, Cohort 1 240 mg BID (n = 6)): 33.8 L; Vd/F ([4]; 240 mg, Vz/F, Single-dose administration, Cohort 1 240 mg (n = 6)): 40.5 L; half-life [4, 11]: 12.2 h; Tmax [4, 10]: 1.9 h; Tmax [4, 11]: 2 h; Accumulation of ceralasertib in plasma ([4]; multiple administrations at 160 mg or 240 mg): up to 1.8 fold; Arithmetic mean TCP ([4]; range across both cohorts, multiple dosing): 0.82–0.94; Dose proportionality of exposure ([4]; single and multiple dosing, 160 mg and 240 mg): A trend suggesting a dose-proportional increase in exposure; Any DLT ([5]; Cohort 1 240 mg BID (n = 6)): 1 (16.7)* n (%); Any SAE ([5]; Cohort 1 240 mg BID (n = 6)): 0 n (%); Any SAE related to treatment ([5]; Cohort 1 240 mg BID (n = 6)): 0 n (%); Any SAE related to treatment, Grade ≥ 3 ([5]; Cohort 1 240 mg BID (n = 6)): 0 n (%); Any SAE, Grade ≥ 3 ([5]; Cohort 1 240 mg BID (n = 6)): 0 n (%); Any TEAE ([5]; Cohort 1 240 mg BID (n = 6)): 6 (100) n (%); Any TEAE leading to death ([5]; Cohort 1 240 mg BID (n = 6)): 0 n (%); Any TEAE leading to discontinuation of ceralasertib ([5]; Cohort 1 240 mg BID (n = 6)): 1 (16.7)* n (%); Any TEAE leading to discontinuation of ceralasertib, Related to treatment ([5]; Cohort 1 240 mg BID (n = 6)): 1 (16.7)* n (%); Any TEAE leading to dose interruption of ceralasertib ([5]; Cohort 1 240 mg BID (n = 6)): 0 n (%); Any TEAE leading to dose interruption of ceralasertib, Related to treatment ([5]; Cohort 1 240 mg BID (n = 6)): 0 n (%); Any TEAE leading to dose reduction of ceralasertib ([5]; Cohort 1 240 mg BID (n = 6)): 1 (16.7) n (%); Any TEAE leading to dose reduction of ceralasertib, Related to treatment ([5]; Cohort 1 240 mg BID (n = 6)): 1 (16.7) n (%); Any TEAE, Grade ≥ 3 ([5]; Cohort 1 240 mg BID (n = 6)): 1 (16.7)* n (%); Any TRAE ([5]; Cohort 1 240 mg BID (n = 6)): 5 (83.3) n (%); Any TRAE leading to death ([5]; Cohort 1 240 mg BID (n = 6)): 0 n (%); Any TRAE, Grade ≥ 3 ([5]; Cohort 1 240 mg BID (n = 6)): 1 (16.7)* n (%); TEAE: Anemia [5, 12]: 3 n (%); TEAE: Constipation [5, 12]: 2 n (%); TEAE: Nausea [5, 12]: 3 n (%); TEAE: Neutrophil count decreased [5, 12]: 2 n (%); TEAE: Platelet count decreased [5, 12]: 2 n (%); Any DLT ([5]; Cohort 2 160 mg BID (n = 6)): 1 (16.7)^† n (%); Any SAE ([5]; Cohort 2 160 mg BID (n = 6)): 2 (33.3) n (%); Any SAE related to treatment ([5]; Cohort 2 160 mg BID (n = 6)): 1 (16.7)^† n (%); Any SAE related to treatment, Grade ≥ 3 ([5]; Cohort 2 160 mg BID (n = 6)): 1 (16.7)^† n (%); Any SAE, Grade ≥ 3 ([5]; Cohort 2 160 mg BID (n = 6)): 2 (33.3) n (%); Any TEAE ([5]; Cohort 2 160 mg BID (n = 6)): 6 (100) n (%); Any TEAE leading to death ([5]; Cohort 2 160 mg BID (n = 6)): 0 n (%); Any TEAE leading to discontinuation of ceralasertib ([5]; Cohort 2 160 mg BID (n = 6)): 0 n (%); Any TEAE leading to discontinuation of ceralasertib, Related to treatment ([5]; Cohort 2 160 mg BID (n = 6)): 0 n (%); Any TEAE leading to dose interruption of ceralasertib ([5]; Cohort 2 160 mg BID (n = 6)): 1 (16.7)^† n (%); Any TEAE leading to dose interruption of ceralasertib, Related to treatment ([5]; Cohort 2 160 mg BID (n = 6)): 1 (16.7)^† n (%); Any TEAE leading to dose reduction of ceralasertib ([5]; Cohort 2 160 mg BID (n = 6)): 1 (16.7)^† n (%); Any TEAE leading to dose reduction of ceralasertib, Related to treatment ([5]; Cohort 2 160 mg BID (n = 6)): 1 (16.7)^† n (%); Any TEAE, Grade ≥ 3 ([5]; Cohort 2 160 mg BID (n = 6)): 2 (33.3) n (%); Any TRAE leading to death ([5]; Cohort 2 160 mg BID (n = 6)): 0 n (%); Any TRAE, Grade ≥ 3 ([5]; Cohort 2 160 mg BID (n = 6)): 1 (16.7)^† n (%); TEAE: Anemia [5, 13]: 4 n (%); TEAE: Nausea [5, 13]: 4 n (%); TEAE: Platelet count decreased [5, 13]: 4 n (%); TEAE: White blood cell count decreased [5, 13]: 3 n (%); Patients with grade ≥ 3 treatment-emergent adverse event ([5]; both cohorts, 12 patients treated): 3 patients; Overall tolerability ([5]; monotherapy, both regimens): well tolerated with an acceptable safety profile; Patients with low grade (grade ≤ 2) events only ([5]; of 12 patients enrolled): 9 patients
